Test results as given in ChEMBL document CHEMBL5724801, “EUbOPEN Chemogenomics Library - Multiplex” (2024).
Several values for one entry are separate records, joined by “and”; a condition that tells them apart may be missing. Equal entries are not always repeated.

System: Fibroblast
Test: Multiplex assay against human fibroblast
Assay type: toxicity, cell-based
Method in brief: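 Tubulin, mitochondrial-mass and membrane-permeability phenotypes are per cents of healthy-nucleus cells. Cells were gated by CellPathfinder machine learning into Hoechst high-intensity objects or normal cells, normal cells into healthy, pyknosed or fragmented nuclei, and pyknosed cells into mitotic or apoptotic. Before that, live cells stained at seeding with Hoechst33342, BioTracker Green Microtubule Cytoskeleton Dye, MitoTracker Red and Annexin V Alexa Fluor 680 were imaged on a CQ1 microscope at 37°C and 5% CO2 after compound addition.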

[1] = 12 h, 1 µM, compound concentration 1 uM
[2] = 12 h, 10 µM, compound concentration 10 uM
[3] = 24 h, 1 µM, compound concentration 1 uM
[4] = 24 h, 10 µM, compound concentration 10 uM
[5] = 48 h, 1 µM, compound concentration 1 uM
[6] = 48 h, 10 µM, compound concentration 10 uM

## CN(C)CCCn1cc(C2=C(c3c[nH]c4ccccc34)C(=O)NC2=O)c2ccccc21 [GF-109203]
[1]
  Population Apoptotic (%): 9.09% and 22.5%
  Population Healthy Nuclei (%): 57.53% and 77.2%
  Population Hoechst High Intensity Objects (%): 0%
  Population Membrane Permeable-Phenotype (%): 4.67% and 8.05%
  Population Mitochondria Different-Phenotype (%): 13.08% and 28.19%
  Population Mitotic Cells (%): 90.91% and 77.5%
  Population Normal (%): 100%
  Population Pyknosed Nuclei (%): 29.57% and 20.73%
  Population Tubulin-Different-Phenotype (%): 29.91% and 44.3%
  Total Cell Count: 186 and 193
[2]
  Population Apoptotic (%): 5.95% and 14.93%
  Population Fragmented Nuclei (%): 4.14% and 6.85%
  Population Healthy Nuclei (%): 46.15% and 47.26%
  Population Hoechst High Intensity Objects (%): 0%
  Population Membrane Permeable-Phenotype (%): 14.1% and 14.49%
  Population Mitochondria Different-Phenotype (%): 57.69% and 36.23%
  Population Mitotic Cells (%): 94.05% and 85.07%
  Population Normal (%): 100%
  Population Pyknosed Nuclei (%): 49.7% and 45.89%
  Population Tubulin-Different-Phenotype (%): 84.62% and 86.96%
  Total Cell Count: 169 and 146
[3]
  Population Fragmented Nuclei (%): 6.12% and 5.42%
  Population Healthy Nuclei (%): 63.78% and 77.34%
  Population Hoechst High Intensity Objects (%): 0%
  Population Membrane Permeable-Phenotype (%): 11.2% and 2.55%
  Population Mitochondria Different-Phenotype (%): 10.4% and 22.93%
  Population Mitotic Cells (%): 98.31% and 85.71%
  Population Normal (%): 100%
  Population Pyknosed Nuclei (%): 30.1% and 17.24%
  Population Tubulin-Different-Phenotype (%): 35.2% and 51.59%
  Total Cell Count: 196 and 203
[4]
  Population Fragmented Nuclei (%): 6.7% and 5.38%
  Population Healthy Nuclei (%): 54.19% and 38.46%
  Population Hoechst High Intensity Objects (%): 0%
  Population Membrane Permeable-Phenotype (%): 11.34% and 10%
  Population Mitochondria Different-Phenotype (%): 50.52% and 40%
  Population Mitotic Cells (%): 95.71% and 80.82%
  Population Normal (%): 100%
  Population Pyknosed Nuclei (%): 39.11% and 56.15%
  Population Tubulin-Different-Phenotype (%): 94.85% and 94%
  Total Cell Count: 179 and 130
[5]
  Population Fragmented Nuclei (%): 9.05% and 3.52%
  Population Healthy Nuclei (%): 77.62% and 88.94%
  Population Hoechst High Intensity Objects (%): 0%
  Population Membrane Permeable-Phenotype (%): 3.07% and 7.91%
  Population Mitochondria Different-Phenotype (%): 12.27% and 18.64%
  Population Mitotic Cells (%): 92.86% and 66.67%
  Population Normal (%): 100%
  Population Pyknosed Nuclei (%): 13.33% and 7.54%
  Population Tubulin-Different-Phenotype (%): 25.15% and 48.02%
  Total Cell Count: 210 and 199
[6]
  Population Apoptotic (%): 20.9% and 48.15%
  Population Fragmented Nuclei (%): 6.19% and 13.29%
  Population Healthy Nuclei (%): 59.28% and 30.07%
  Population Hoechst High Intensity Objects (%): 0%
  Population Mitochondria Different-Phenotype (%): 56.52% and 46.51%
  Population Mitotic Cells (%): 79.1% and 51.85%
  Population Normal (%): 100%
  Population Pyknosed Nuclei (%): 34.54% and 56.64%
  Population Tubulin-Different-Phenotype (%): 93.04% and 86.05%
  Total Cell Count: 194 and 143
